Reference: ChEMBL document CHEMBL4765446, “Synthesis of ticagrelor analogues belonging to 1,2,3-triazolo[4,5-d]pyrimidines and study of their antiplatelet and antibacterial activity” (2020)
In brackets after ≈: the same amount, converted by molar mass.

Assays:
Staphylococcus aureus = assay: Antibacterial activity against methicillin-resistant Staphylococcus aureus BAA-1556 by broth microdilution method; assay type: functional
Outline: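 Single colony from Brain Heart Infusion agar grown overnight in BHI broth, aerobic, 37 °C, 190 rpm. Diluted 100-fold in Mueller-Hinton broth, grown to exponential phase. About 5.10^5 CFU/ml then incubated with or without a range of concentrations, vehicle 1% DMSO. Growth read as OD600. MIC per EUCAST is the lowest concentration with no visible growth, i.e. ΔOD600 versus blank (medium + 1% DMSO) equal to zero.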

Plasma = assay: Antiplatelet activity in human platelet-rich plasma assessed as inhibition of ADP-induced platelet aggregation at 1.8 uM preincubated for 10 mins followed by ADP addition and measured for 10 mins by light transmission aggregometry relative to control; assay type: functional; conditions: time 20 min
Outline: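 Citrated (3.2%) venous blood from drug-free healthy volunteers aged 20–40 years; PRP from 100 × g 15 min spin, adjusted to 250000/µl with autologous PPP (800 × g 15 min). Compound or vehicle (1% DMSO) preincubated 10 min, then stirring at 1200 rpm, 37 °C, and ADP 10 µM added. Aggregation followed 10 min; AUC expressed as fold-inhibition vs vehicle, mean ± S.D., n = 4–21 donors, Wilcoxon paired test.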

For `CCCSc1nc(N[C@@H]2C[C@H]2c2ccc(F)c(F)c2)c2nnn([C@@H]3C[C@H](O)[C@@H](O)[C@H]3O)c2n1`, the MIC (Staphylococcus aureus) was 25 µM (≈ 12 µg/mL) and the “fold change (FC)” value (Plasma) was 4.8.
For `CCCSc1nc(N[C@@H]2C[C@H]2c2ccccc2)c2nnn([C@@H]3C[C@H](OCCO)[C@@H](O)[C@H]3O)c2n1`, the MIC (Staphylococcus aureus) was > 200 µM and the “fold change (FC)” value (Plasma) was 3.1.
In the case of `O[C@@H]1[C@H](O)[C@@H](O)C[C@H]1n1nnc2c(N[C@@H]3C[C@H]3c3ccc(F)c(F)c3)nc(Cl)nc21`, the MIC (Staphylococcus aureus) is reported as > 200 µM and the “fold change (FC)” value (Plasma) is reported as 1.1.
With `C[C@@H](O)CSc1nc(N[C@@H]2C[C@H]2c2ccc(F)c(F)c2)c2nnn([C@@H]3C[C@H](O)[C@@H](O)[C@H]3O)c2n1` the MIC (Staphylococcus aureus) was > 200 µM and the “fold change (FC)” value (Plasma) was 6.2.
For `OCCCSc1nc(N[C@@H]2C[C@H]2c2ccc(F)c(F)c2)c2nnn([C@@H]3C[C@H](OCCO)[C@@H](O)[C@H]3O)c2n1`, the MIC (Staphylococcus aureus) was > 200 µM and the “fold change (FC)” value (Plasma) was 1.
In the case of `C[C@H](O)CSc1nc(N[C@@H]2C[C@H]2c2ccc(F)c(F)c2)c2nnn([C@@H]3C[C@H](O)[C@@H](O)[C@H]3O)c2n1`, the MIC (Staphylococcus aureus) is reported as > 200 µM and the “fold change (FC)” value (Plasma) is reported as 2.
For `CCn1nnc2c(N[C@@H]3C[C@H]3c3ccc(F)c(F)c3)nc(SC)nc21`, the MIC (Staphylococcus aureus) was > 200 µM and the “fold change (FC)” value (Plasma) was 0.87.
With `CCCSc1nc(N[C@@H]2C[C@H]2c2ccc(F)c(F)c2)c2nnn(CC)c2n1` the MIC (Staphylococcus aureus) was > 200 µM and the “fold change (FC)” value (Plasma) was 0.97.
In the case of `CCCSc1nc(N[C@@H]2C[C@H]2c2ccc(F)c(F)c2)c2nnn(C)c2n1`, the MIC (Staphylococcus aureus) is reported as > 200 µM and the “fold change (FC)” value (Plasma) is reported as 1.08.
`CCCSc1nc(NCCc2ccc(F)c(F)c2)c2nnn([C@@H]3C[C@H](OCCO)[C@@H](O)[C@H]3O)c2n1` was tested, and the MIC (Staphylococcus aureus) was > 200 µM and the “fold change (FC)” value (Plasma) was 1.1.
`CC(O)CSc1nc(N[C@@H]2C[C@H]2c2ccc(F)c(F)c2)c2nnn([C@@H]3C[C@H](OCCO)[C@@H](O)[C@H]3O)c2n1` (stereo partly specified) was tested, and the MIC (Staphylococcus aureus) was > 200 µM and the “fold change (FC)” value (Plasma) was 1.7.
With `CSc1nc(N[C@@H]2C[C@H]2c2ccc(F)c(F)c2)c2nnn(C)c2n1` the MIC (Staphylococcus aureus) was > 200 µM and the “fold change (FC)” value (Plasma) was 0.94.
In the case of `OCCCSc1nc(N[C@@H]2C[C@H]2c2ccc(F)c(F)c2)c2nnn([C@@H]3C[C@H](O)[C@@H](O)[C@H]3O)c2n1`, the MIC (Staphylococcus aureus) is reported as > 200 µM and the “fold change (FC)” value (Plasma) is reported as 2.7.
`CCCSc1nc(N[C@@H]2C[C@H]2c2ccc(F)c(F)c2)c2nnn(C3CCCC3)c2n1` was tested, and the MIC (Staphylococcus aureus) was > 200 µM and the “fold change (FC)” value (Plasma) was 1.
`CCCSc1nc(N)c2nnn([C@@H]3C[C@H](O)[C@@H](O)[C@H]3O)c2n1` was tested, and the MIC (Staphylococcus aureus) was > 200 µM and the “fold change (FC)” value (Plasma) was 1.1.
In the case of `CCCSc1nc(N)c2nnn([C@@H]3C[C@H](OCCO)[C@@H](O)[C@H]3O)c2n1`, the MIC (Staphylococcus aureus) is reported as > 200 µM and the “fold change (FC)” value (Plasma) is reported as 1.1.
In the case of `CCSc1nc(N[C@@H]2C[C@H]2c2ccc(F)c(F)c2)c2nnn(CC)c2n1`, the MIC (Staphylococcus aureus) is reported as > 200 µM and the “fold change (FC)” value (Plasma) is reported as 0.91.
In the case of `CCCSc1nc(NC2CC2)c2nnn([C@@H]3C[C@H](OCCO)[C@@H](O)[C@H]3O)c2n1`, the MIC (Staphylococcus aureus) is reported as > 200 µM and the “fold change (FC)” value (Plasma) is reported as 2.6.
For `CCSc1nc(N[C@@H]2C[C@H]2c2ccc(F)c(F)c2)c2nnn(C)c2n1`, the MIC (Staphylococcus aureus) was > 200 µM and the “fold change (FC)” value (Plasma) was 0.97.
`Nc1nc(SCCCO)nc2c1nnn2[C@@H]1C[C@H](O)[C@@H](O)[C@H]1O` was tested, and the MIC (Staphylococcus aureus) was > 200 µM and the “fold change (FC)” value (Plasma) was 1.
For `CC(O)CSc1nc(N)c2nnn([C@@H]3C[C@H](O)[C@@H](O)[C@H]3O)c2n1` (stereo partly specified), the MIC (Staphylococcus aureus) was > 200 µM and the “fold change (FC)” value (Plasma) was 1.
For `O[C@@H]1[C@H](O)[C@@H](O)C[C@H]1n1nnc2c(N[C@@H]3C[C@H]3c3ccc(F)c(F)c3)ncnc21`, the MIC (Staphylococcus aureus) was > 200 µM and the “fold change (FC)” value (Plasma) was 1.
In the case of `CCCSc1nc(N[C@@H]2C[C@H]2c2ccc(F)c(F)c2)c2nnn([C@@H]3C[C@H](OCCO)[C@@H](O)[C@H]3O)c2n1` [TICAGRELOR], the MIC (Staphylococcus aureus) is reported as 25 µM (≈ 13.1 µg/mL) and the “fold change (FC)” value (Plasma) is reported as 4.3.
